ChEMBL document CHEMBL1149108, “Arecoline tripeptide inhibitors of proteasome” (J Med Chem, 2004)
Non-standard residues stand in square brackets, D forms with d. Residues, ends and D or L forms follow the SMILES beside them. ξ: configuration not given here. *: point of attachment. Fmoc = O=C(OCC1c2ccccc2-c2ccccc21)*; Cbz = O=C(OCc1ccccc1)*; ξNle = CCCCC(N)C(=O)O; NHBn = c1ccc(CN*)cc1

Key:
Proteasome [1] = experiment: Inhibitory activity was evaluated against chymotrypsin-like enzyme; assay type: subcellular
Method in brief: (§1)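 Proteasome partially purified from lymphoblastoid cell lines, affinity-purified and dialysed against 25 mM Tris-HCl pH 7.5. Enzyme untreated or pretreated with 0.01-20 µM compound, then incubated 30 min at 37 °C in activity buffer with fluorogenic substrate: Suc-LLVY-AMC for chymotrypsin-like, Boc-LRR-AMC for trypsin-like. Fluorescence read at ex 360/em 465 nm; IC50 derived.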

Proteasome [2] = experiment: Inhibitory activity was evaluated against trypsin-like (proteasome) enzyme; assay type: subcellular; method in brief: as §1
Proteasome [3] = experiment: Inhibitory activity was evaluated against postacid PGPH active site; assay type: subcellular
Method in brief: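 Postacidic (PGPH) activity measured with Ac-YVAD-AMC on partially purified, affinity-purified lymphoblastoid proteasome in 25 mM Tris-HCl pH 7.5. Enzyme untreated or pretreated with 0.01-20 µM compound, then substrate added for 30 min at 37 °C in activity buffer. Fluorescence read at ex 360/em 465 nm; IC50 calculated.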

[4] = Half-life in culture medium was determined; assay type: ADME
Method in brief: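 Compound (stock 10 mg/mL in acetonitrile/H2O 1:1) added to RPMI containing 20% FCS and incubated at 37 °C for up to 2 days. Ethanol added to stop the reaction, then centrifugation and RP-HPLC of the supernatant. Half-life taken from least-squares linear regression of log inhibitor concentration versus time, at least five points.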

[5] = Half-life in human plasma was determined; assay type: ADME
Method in brief: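 Compound incubated with human plasma (0.6 mL in 1.5 mL total) in 10 mM Tris-HCl pH 7.5 at 37 °C for up to 360 min. Ethanol added to stop the reaction, then centrifugation and RP-HPLC of the supernatant. Half-life taken from least-squares regression of log concentration versus time, minimum five points.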

| half-life [4] | half-life [5] | SMILES | IC50 (Proteasome [1]) | IC50 (Proteasome [2]) | IC50 (Proteasome [3]) |
| --- | --- | --- | --- | --- | --- |
| – | – | CC(C)C[C@H](NC(=O)[C@H](CO)NC(=O)[C@H](Cc1ccccc1)NC(=O)OCc1ccccc1)C(=O)NCc1ccccc1 | 2.18 µM | 4.82 µM | 17.6 µM |
| > 6 h | > 6 h | CC(C)C[C@H](NC(=O)[C@H](CO)NC(=O)[C@@H](NC(=O)C1=CCCNC1)C(C)C)C(=O)NCc1ccccc1 | 0.52 µM | 2.16 µM | > 20 µM |
| – | – | CC(C)C[C@H](NC(=O)[C@H](CO)NC(=O)[C@H](Cc1ccccc1)NC(=O)OCC1c2ccccc2-c2ccccc21)C(=O)NCc1ccccc1 | 11 µM | 12.9 µM | 19.1 µM |
| > 6 h | > 6 h | CC(C)C[C@H](NC(=O)[C@H](CO)NC(=O)[C@H](Cc1ccccc1)NC(=O)C1=CCCNC1)C(=O)NCc1ccccc1 | 1.23 µM | 2.93 µM | > 20 µM |
| > 6 h | 4.92 h | CC(C)C[C@H](NC(=O)C1=CCCNC1)C(=O)N[C@@H](CC(C)C)C(=O)N[C@@H](CC(C)C)C(=O)NCc1ccccc1 | 1.41 µM | 2.57 µM | > 20 µM |
| – | – | CCCCC(NC(=O)OCc1ccccc1)C(=O)N[C@@H](CO)C(=O)N[C@@H](CC(C)C)C(=O)NCc1ccccc1 (stereo partly drawn) (Cbz-[ξNle]-Ser-Leu-NHBn) | > 20 µM | 18.2 µM | > 20 µM |
| – | – | CCCCC(NC(=O)OCC1c2ccccc2-c2ccccc21)C(=O)N[C@@H](CO)C(=O)N[C@@H](CC(C)C)C(=O)NCc1ccccc1 (stereo partly drawn) (Fmoc-[ξNle]-Ser-Leu-NHBn) | > 20 µM | > 20 µM | > 20 µM |
| – | – | CC(C)C[C@H](NC(=O)[C@H](CO)NC(=O)[C@H](C)NC(=O)OCC1c2ccccc2-c2ccccc21)C(=O)NCc1ccccc1 (HELM PEPTIDE1{[O=C(OCC1c2ccccc2-c2ccccc21)[*:2]].A.S.L.[c1ccc(CN[*:1])cc1]}$$$$V2.0) | > 20 µM | > 20 µM | > 20 µM |
| – | – | CC[C@H](C)[C@H](NC(=O)OCC1c2ccccc2-c2ccccc21)C(=O)N[C@@H](CO)C(=O)N[C@@H](CC(C)C)C(=O)NCc1ccccc1 (HELM PEPTIDE1{[O=C(OCC1c2ccccc2-c2ccccc21)[*:2]].I.S.L.[c1ccc(CN[*:1])cc1]}$$$$V2.0) | > 20 µM | > 20 µM | > 20 µM |
| – | – | CC(C)C[C@H](NC(=O)OCC1c2ccccc2-c2ccccc21)C(=O)N[C@@H](CC(C)C)C(=O)N[C@@H](CC(C)C)C(=O)NCc1ccccc1 (HELM PEPTIDE1{[O=C(OCC1c2ccccc2-c2ccccc21)[*:2]].L.L.L.[c1ccc(CN[*:1])cc1]}$$$$V2.0) | 12.2 µM | 10.7 µM | > 20 µM |
| – | – | CC(C)C[C@H](NC(=O)OCC1c2ccccc2-c2ccccc21)C(=O)N[C@@H](CO)C(=O)N[C@@H](CC(C)C)C(=O)NCc1ccccc1 (HELM PEPTIDE1{[O=C(OCC1c2ccccc2-c2ccccc21)[*:2]].L.S.L.[c1ccc(CN[*:1])cc1]}$$$$V2.0) | > 20 µM | > 20 µM | > 20 µM |
| – | – | CC(C)C[C@H](NC(=O)[C@H](CO)NC(=O)[C@@H]1CCCN1C(=O)OCC1c2ccccc2-c2ccccc21)C(=O)NCc1ccccc1 (HELM PEPTIDE1{[O=C(OCC1c2ccccc2-c2ccccc21)[*:2]].P.S.L.[c1ccc(CN[*:1])cc1]}$$$$V2.0) | > 20 µM | > 20 µM | > 20 µM |
| – | – | CC(C)C[C@H](NC(=O)[C@H](CO)NC(=O)[C@@H](NC(=O)OCC1c2ccccc2-c2ccccc21)C(C)C)C(=O)NCc1ccccc1 (HELM PEPTIDE1{[O=C(OCC1c2ccccc2-c2ccccc21)[*:2]].V.S.L.[c1ccc(CN[*:1])cc1]}$$$$V2.0) | 5.91 µM | 13.6 µM | > 20 µM |
| – | – | CC(C)C[C@H](NC(=O)[C@H](CO)NC(=O)[C@H](C)NC(=O)OCc1ccccc1)C(=O)NCc1ccccc1 (HELM PEPTIDE1{[O=C(OCc1ccccc1)[*:2]].A.S.L.[c1ccc(CN[*:1])cc1]}$$$$V2.0) | > 20 µM | > 20 µM | > 20 µM |
| – | – | CC[C@H](C)[C@H](NC(=O)OCc1ccccc1)C(=O)N[C@@H](CO)C(=O)N[C@@H](CC(C)C)C(=O)NCc1ccccc1 (HELM PEPTIDE1{[O=C(OCc1ccccc1)[*:2]].I.S.L.[c1ccc(CN[*:1])cc1]}$$$$V2.0) | > 20 µM | > 20 µM | > 20 µM |
| – | – | CC(C)C[C@H](NC(=O)OCc1ccccc1)C(=O)N[C@@H](CC(C)C)C(=O)N[C@@H](CC(C)C)C(=O)NCc1ccccc1 (HELM PEPTIDE1{[O=C(OCc1ccccc1)[*:2]].L.L.L.[c1ccc(CN[*:1])cc1]}$$$$V2.0) | 9.51 µM | 8.93 µM | > 20 µM |
| – | – | CC(C)C[C@H](NC(=O)OCc1ccccc1)C(=O)N[C@@H](CO)C(=O)N[C@@H](CC(C)C)C(=O)NCc1ccccc1 (HELM PEPTIDE1{[O=C(OCc1ccccc1)[*:2]].L.S.L.[c1ccc(CN[*:1])cc1]}$$$$V2.0) | > 20 µM | 15.8 µM | > 20 µM |
| – | – | CC(C)C[C@H](NC(=O)[C@H](CO)NC(=O)[C@@H](NC(=O)OCc1ccccc1)C(C)C)C(=O)NCc1ccccc1 (HELM PEPTIDE1{[O=C(OCc1ccccc1)[*:2]].V.S.L.[c1ccc(CN[*:1])cc1]}$$$$V2.0) | 3.73 µM | 9.46 µM | > 20 µM |
